# Source: PubChem BioAssay (several laboratories)
# proCasp3 act: activators of human procaspase-3 D3A mutant, primary screen, biochemical, absorbance, PC-3 D3A mutant, single concentration; hit rate 0.11% among 330,000; AID 463141, 2010; recombinant procaspase-3 D3A, Ac-DEVD-pNA absorbance 405 nm; activation, % at 8.5 µM; Caspase-3 (Homo sapiens), P42574;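 active = activation above the mean of all tested compounds plus 3 SD, cut at about 21% in these data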;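 also: 0% = DMSO alone and 100% = DMSO wells spiked with extra 5 µM PC-3 D3A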
#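 Assay system: Autoprocessing-dead procaspase-3 D3A mutant enzyme; also added: Ac-DEVD-pNA; doses: one concentration, 8.5 µM nominal, 0.8% DMSO; times: 1 h compound preincubation, 2 h substrate hydrolysis at 25 °C; technique: 405 nm absorbance of p-nitroaniline, reads at 0 and 120 min; measure: % activation between DMSO and enzyme-spiked controls; repeats: single replicate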
# PolyA inh: polyadenylation inhibitors in yeast reporter cells, primary screen, luminescence, S. cerevisiae. S. cerevisiae SKY197-pL101 polyadenylation reporter, beta-gal luminescence; efflux-impaired pdr1/pdr3 knockout yeast; score 100 = 6 SD above DMSO. activity score, % at 12 µM. AID 1875, 2009. hit rate 0.02% among 300,000;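 active = lowest replicate activity score at least 50, where 100 means six control SD above control mean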;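 also: yeast exposed to compound for 9 h at 30 °C; higher score means more reporter readthrough which indicates perturbed polyadenylation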
# Neddylation inh: inhibitors of cullin neddylation, primary screen, biochemical, TR-FRET, uHTS, NAE and Ubc12. NEDD8-conjugating enzyme Ubc12 (Homo sapiens) + NEDD8-activating enzyme E1 regulatory …. calls only at 25 µM. hit rate 0.58% among 360,000. AID 651699, 2012; in the data active = inhibition above about 36%
# Target sequence (P61081 whole entry, looked up): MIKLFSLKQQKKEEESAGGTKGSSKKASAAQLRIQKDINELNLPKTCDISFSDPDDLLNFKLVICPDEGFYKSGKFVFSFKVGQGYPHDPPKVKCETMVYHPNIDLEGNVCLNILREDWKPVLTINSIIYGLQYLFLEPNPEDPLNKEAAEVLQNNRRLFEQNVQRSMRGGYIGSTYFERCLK
# Target sequence (Q13564 whole entry, looked up): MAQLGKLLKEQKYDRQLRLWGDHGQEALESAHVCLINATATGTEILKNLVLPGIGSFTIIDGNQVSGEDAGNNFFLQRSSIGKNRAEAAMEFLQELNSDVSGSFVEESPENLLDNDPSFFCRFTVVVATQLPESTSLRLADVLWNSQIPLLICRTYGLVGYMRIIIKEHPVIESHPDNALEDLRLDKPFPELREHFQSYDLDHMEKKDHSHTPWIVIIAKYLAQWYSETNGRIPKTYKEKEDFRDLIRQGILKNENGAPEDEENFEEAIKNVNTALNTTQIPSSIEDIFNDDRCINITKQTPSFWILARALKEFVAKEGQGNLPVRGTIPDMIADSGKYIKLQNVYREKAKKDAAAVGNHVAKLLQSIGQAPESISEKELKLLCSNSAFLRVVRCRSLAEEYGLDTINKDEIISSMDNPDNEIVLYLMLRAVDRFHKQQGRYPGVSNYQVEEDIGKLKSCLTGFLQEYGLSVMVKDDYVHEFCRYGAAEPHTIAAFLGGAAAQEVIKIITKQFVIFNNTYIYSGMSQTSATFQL
# VIM-2 inhibitor: VIM-2 metallo-beta-lactamase inhibitors, primary screen, biochemical, epi-absorbance readout, Pseudomonas aeruginosa enzyme. purified VIM-2, nitrocefin hydrolysis, epi-absorbance fluorescence. inhibition, % at 5.6 µM. hit rate 0.89% among 290,000;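 active = inhibition above the mean of all tested compounds plus 3 SD, cutoff set per screening run, cut at about 7.5% in these data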;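 also: red hydrolysis product quenches plate fluorescence so inhibitors raise well fluorescence; 0% = enzyme with DMSO and 100% = DMSO without enzyme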
# IMP-1 inhibitor: IMP-1 metallo-beta-lactamase inhibitors, primary screen, biochemical, epi-absorbance readout, Pseudomonas aeruginosa enzyme. metallo-beta-lactamase IMP-1 (Pseudomonas aeruginosa). purified IMP-1, nitrocefin hydrolysis, epi-absorbance fluorescence. inhibition, % at 5.6 µM. hit rate 0.45% among 290,000. AID 1556, 2009;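 active = inhibition above the mean plus 3 SD of all compounds in the same screening run, cut at about 4.5% in these data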;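 also: 0% = IMP-1 with DMSO and 100% = DMSO wells lacking enzyme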
#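 System: purified recombinant IMP-1 beta-lactamase. Medium: Zinc- and detergent-supplemented HEPES buffer, pH 7.1. Compound: one 5.6 µM dose […]. Schedule: 15 min preincubation plus 25 min reaction at 25 °C. Technique: Epi-absorbance fluorescence, 480 nm excitation, 530 nm emission.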
# procasp7 counter: procaspase-7 activators, primary screen, counter-screen for procaspase-3 activator project, biochemical, absorbance, HTS, human. Caspase-7 (Homo sapiens), P55210. recombinant procaspase-7, Ac-DEVD-pNA absorbance 405 nm; D23A/D198A/D206A triple mutant, cannot self-cleave; scale: DMSO 0, 5 µM enzyme 100. activation, % at 8.5 µM. hit rate 0.093% among 330,000. AID 463210, 2010;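 active = percent activation above the screen-wide mean plus 3 SD, cut at about 25% in these data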
#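 Detection: p-Nitroaniline absorbance at 405 nm, read at 0 and 120 min; system: Uncleavable procaspase-7 mutant enzyme; evaluation: % activation from two-timepoint absorbance difference, scaled to controls; times: 1 h enzyme–compound preincubation and 2 h substrate reaction, both 25 °C; buffer or medium: Zinc-free HEPES pH 7.4 with 300 mM NaCl, 0.01% Triton X-100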
# An asterisk follows results filed as active; i = inactive; · = no result given; + = active, no number; ! = a repeat was not active. Shown are actives, neighbours in structure and some others; about 1.7% of the full set was active somewhere.
SMILES,proCasp3 act,PolyA inh,Neddylation inh,VIM-2 inhibitor,IMP-1 inhibitor,procasp7 counter
O=C(O)c1cc(Cl)c2c(c1)[C@@H]1C=CC[C@@H]1[C@H](c1ccc(S(=O)(=O)N3CCOCC3)cc1)N2,-14,8,i,1,11*,-9
O=C(CSc1nnc(NC(=O)c2c(F)cccc2F)s1)NCc1ccco1,2,-3,i,·,·,8
O=C(COC(=O)Cc1ccc(S(=O)(=O)N2CCOCC2)s1)NCc1ccccc1,-2,903*,i,-3,1,-5
Cc1ccc2nc3c(cc(C(=O)NCCc4ccccc4)c(=N)n3CCCN3CCOCC3)c(=O)n2c1,-11,5,·,9.6*,-3,-14
O=C(c1ccco1)N1CCN(c2c([N+](=O)[O-])nn(-c3cccc(Cl)c3)[n+]2[O-])CC1,4,-13,i,-3,7.8*,-5
COc1ccc(S(=O)(=O)N2CCOCC2)cc1NC(=O)Cc1coc2cc(C)c(C)cc12,6,3,i,-1,71*,-8
CCC(=O)Nc1nc2c(OC)ccc(OC)c2s1,-7,-5,i,-1,4.9*,1
CC(=O)c1cccc(CN2CCC(C(=O)Nc3ccc(-c4cccc(C)c4)cc3)CC2)c1,-2,8,i,-1,-1,4
O=C(O)c1ccc(-n2cccc2/C=N\NC(=O)c2cc3cc(Br)ccc3o2)cc1,5,7,+,-2,-4,-2
CC1CCN(S(=O)(=O)c2cccc(C(=O)O)c2)CC1,2,2,i,-3,-5,-2
Cc1cc2oc(=O)cc(-c3cc4ccccc4o3)c2cc1O,-9,-5,i,1,6.0*,-9
CN(C)c1ccc(C=c2c3ccccc3n3c2c2ccccc2[n+]3C)cc1,·,·,+,·,·,·
CC(C)CC(=O)NC(=S)Nc1ccccc1C(=O)Nc1ccccc1,-6,6,i,-5,12*,1
Cc1cc(C)cc(N2CC(C)Cn3c2nc2c3c(=O)[nH]c(=O)n2C)c1 (stereo unspecified),7,10,i,8.6*,-5,8
O=C(Nc1cccnc1)/C(N=Nc1cccnc1)=C(\O)c1ccccc1,-9,-14,i,10*,-4,-11
COc1ccc(-c2csc(C(NC(C)=O)c3cccc(OC)c3)n2)cc1 (stereo unspecified),·,·,i,·,·,·
O=c1[nH]c2cc3c(cc2cc1CN(Cc1ccccc1)Cc1nnnn1Cc1ccco1)OCCO3,·,16,i,1,-4,·
CCCCN(CC)CCNC(=O)C1CCN(S(=O)(=O)c2cccc3nsnc23)CC1,3,2,i,-1,-3,-5
COCCn1c(=N)c(C(=O)NCCc2ccccc2)cc2c(=O)n3cccc(C)c3nc21,-8,-5,·,-3,-2,-2
Cc1ccc(S(=O)(=O)[N-]c2nc3ccccc3nc2-n2cc[n+](Cc3ccccc3)c2)cc1,-4,23,·,1,-2,0
O=C(Nc1ccc(N2CCCCC2)cc1)c1cccnc1,13,18,i,-1,-3,15
Cc1ccc(C(=O)Cn2ncsc2=N)cc1,2,-19,i,-2,25*,2
COc1ccc(N(CC(=O)O)S(=O)(=O)c2ccc(C)cc2)cc1Cl,-2,·,i,11*,-1,1
Cc1[nH]c2ccccc2c1CCN(Cc1cccnc1)C(=S)Nc1cccc(F)c1,4,-1,i,-4,-5,-11
Nc1c(C(O)(C(F)(F)F)C(F)(F)F)cc(C(O)(C(F)(F)F)C(F)(F)F)c2ccccc12,2,-38,+,0,-1,3
SMILES,proCasp3 act,PolyA inh,Neddylation inh,VIM-2 inhibitor,IMP-1 inhibitor,procasp7 counter
Cn1ncc([N+](=O)[O-])c1C(=O)Nc1nc2ccccc2n1CCN1CCCCC1,8,27,i,-5,-4,11
CCOC(=O)C1=C(C)Nc2nc3ccccc3n2C1c1ccc(O)cc1 (stereo unspecified),4,4,i,-4,29*,2
CC(=O)Nc1ccc(NC(=O)COc2ccc(-c3ccc(C#N)cc3)cc2)cc1,13,5,i,·,·,8
CC(C)CCNC(=O)c1ccc(Cl)c(NC(=O)c2ccccc2F)c1,4,-20,·,0,1,11
CCOc1ccc(N(C)c2ccc(/C=C3/SC(=S)NC3=O)cc2)cc1,-4,-2,i,2,6.5*,-6
O=C(c1ccc(N2CCN(C3CC(=O)N(Cc4cccs4)C3=O)CC2)cc1)c1cccnc1 (stereo unspecified),-3,6,i,-1,-1,-2
O=C(NC(=S)NNC(=O)c1cnccn1)c1ccc(Cl)cc1,3,3,+,-5,-4,1
Cc1ccc(-c2cc(N)n3nc(-c4ccc(C)cc4)cc3n2)cc1,1,1,·,-1,-2,10
Oc1ccc(/C=N/NC(=S)NCc2ccco2)cc1,4,4,i,-5,-3,-3
CCOC(=O)c1c(C)[nH]c(C)c1C(=O)COC(=O)CNC(=O)c1ccc(OCC)cc1,6,12,i,-2,4.7*,13
COc1ccc(C(C)=O)cc1CSc1nnc2c(Cl)cc(Cl)cn12,1,9,i,-6,-2,-5
COc1ccccc1C1=NOC(CN2C(=O)c3ccccc3S2(=O)=O)C1 (stereo unspecified),2,-7,i,7.7*,-4,6
Cc1ccccc1NC(=O)NCC1CCN(C(=O)OC(C)(C)C)CC1,9,3,i,-4,2,2
Cc1cc(NC(=O)CSc2n[nH]c(=O)[nH]c2=O)ccc1Br,5,-7,i,-1,0,1
Cc1cc2cc(CN(Cc3cccs3)C(=S)NCc3ccco3)c(=O)[nH]c2cc1C,2,10,i,8.6*,-1,-12
Oc1ccc(-c2n[nH]c(=S)n2Cc2ccccc2)cc1,-10,1,i,11*,-2,-19
Cc1cccc(C(=O)Oc2ccc(/C=N/NC(=O)c3cc(O)cc(O)c3)cc2)c1,·,-6,i,-1,-1,·
COc1cccc(/C=N/NC(=O)c2cc3c(OC)c(OC)ccc3[nH]2)c1OC,·,13,i,-3,-5,·
COc1cc(/C=C2\SC(=Nc3ccccc3)NC2=O)cc(Cl)c1O,-10,11,i,2,-1,-18
